Results on eight molecules are retold here after ChEMBL document CHEMBL3593239, “PABA/NO lead optimization: Improved targeting of cytotoxicity to glutathione S-transferase P1-overexpressing cancer cells” (Bioorg Med Chem, 2015).

A short description of data set [1]: Drug level in phosphate buffer treated with (Z)-1-(4-cyano-5-(4-(methylamino)benzoyloxy)-2-nitrophenoxy)-3,3-dimethyltriaz-1-ene 2-oxide at 1 uM at pH 7.4 at 37 degC measured for 30 mins by LC-MS/MS analysis in presence of GSH. Type of data set: physicochemical. The note with it: pH 7.4, 0.5 h.
The target of data set [2] is T1, Glutathione S-transferase A1 (Homo sapiens, UniProt P08263).
T1 sequence (P08263 whole entry): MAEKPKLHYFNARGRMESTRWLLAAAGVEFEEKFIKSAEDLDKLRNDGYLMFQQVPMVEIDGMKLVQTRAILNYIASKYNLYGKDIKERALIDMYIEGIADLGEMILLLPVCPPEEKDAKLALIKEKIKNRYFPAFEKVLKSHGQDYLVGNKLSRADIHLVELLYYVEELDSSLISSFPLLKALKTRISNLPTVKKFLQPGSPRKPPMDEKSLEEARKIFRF
Description: Drug level in phosphate buffer assessed as GSTA1 (unknown origin)-mediated compound formation from nitric oxide release pathway treated with (Z)-1-(4-cyano-5-(4-(methylamino)benzoyloxy)-2-nitrophenoxy)-3,3-dimethyltriaz-1-ene 2-oxide at 1 uM at pH 7.4 at 37 degC after 30 mins by LC-MS/MS analysis in presence of GSH. The note with it: pH 7.4, 0.5 h. Type of data set: ADME. The procedure, abridged:
(§1)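 Products analysed by LC–MS. The ratio is the NO-release-pathway product over the NO-retained-pathway phenolic product.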

Data set [3] in a line: Drug level in phosphate buffer treated with (Z)-1-(2-cyano-5-(4-(methylamino)benzoyloxy)-4-nitrophenoxy)-3,3-dimethyltriaz-1-ene 2-oxide at 1 uM at pH 7.4 at 37 degC after 30 secs by LC-MS analysis in presence of GSH. Type of data set: physicochemical. The note with it: pH 7.4, 0.5 min.
Data set [4] has as its target T1, Glutathione S-transferase A1. Description: Drug level in phosphate buffer assessed as GSTA1 (unknown origin)-mediated compound formation from nitric oxide retained pathway treated with (Z)-1-(2-cyano-5-(4-(methylamino)benzoyloxy)-4-nitrophenoxy)-3,3-dimethyltriaz-1-ene 2-oxide at 1 uM at pH 7.4 at 37 degC after 30 mins by LC-MS/MS analysis in presence of GSH. Type of data set: ADME. The note with it: pH 7.4, 0.5 h. In outline: as §1

For data set [5] the target is unchanged. Description: Drug level in phosphate buffer assessed as GSTA1 (unknown origin)-mediated compound formation from nitric oxide release pathway treated with (Z)-1-(2-cyano-5-(4-(methylamino)benzoyloxy)-4-nitrophenoxy)-3,3-dimethyltriaz-1-ene 2-oxide at 1 uM at pH 7.4 at 37 degC after 30 mins by LC-MS/MS analysis in presence of GSH. Type of data set: ADME. The note with it: pH 7.4, 0.5 h. In outline:
as §1

Data set [6] in a line: Drug level in phosphate buffer treated with (Z)-3,3-dimethyl-1-(5-(4-(methylamino)benzoyloxy)-2,4-dinitrophenoxy)triaz-1-ene 2-oxide at 1 uM at pH 7.4 at 25 degC by HPLC trapping method. Type of data set: physicochemical. The note with it: pH 7.4, 1 µM.
Data set [7] is described as follows: Drug level in phosphate buffer treated with (Z)-3,3-dimethyl-1-(5-(4-(methylamino)benzoyloxy)-2,4-dinitrophenoxy)triaz-1-ene 2-oxide at 1 uM at pH 7.4 at 37 degC after 1 to 30 mins by LC/MS-MS analysis. Type of data set: physicochemical. The note with it: pH 7.4, 1 µM.
For data set [8], the target named is T2, Glutathione S-transferase P (Homo sapiens, UniProt P09211). Description: Drug level in phosphate buffer assessed as GSTP1 (unknown origin)-mediated compound formation treated with (Z)-1-(2-cyano-5-(4-(methylamino)benzoyloxy)-4-nitrophenoxy)-3,3-dimethyltriaz-1-ene 2-oxide at 1 uM at pH 7.4 at 37 degC after 5 to 30 mins by LC-MS/MS analysis in presence of GSH. Type of data set: ADME. The note with it: pH 7.4, 1 µM. The procedure, abridged:
(§2)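 Test compound at 1 µM reacted with 4 mM GSH containing 4 nM GSTP1 in 0.1 M phosphate, pH 7.4, at 37 °C. Products identified by LC–MS traces taken at 60 s and 30 min.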

The nature of data set [9]: Drug level in phosphate buffer treated with (Z)-3,3-dimethyl-1-(5-(4-(methylamino)benzoyloxy)-2,4-dinitrophenoxy)triaz-1-ene 2-oxide at 1 uM at pH 7.4 at 37 degC by HPLC trapping method in presence of GSH. Type of data set: physicochemical. The note with it: pH 7.4, 1 µM.
Data set [10] addresses T2, Glutathione S-transferase P. Description: Drug level in phosphate buffer assessed as GSTP1 (unknown origin)-mediated compound formation treated with (Z)-1-(4-cyano-5-(4-(methylamino)benzoyloxy)-2-nitrophenoxy)-3,3-dimethyltriaz-1-ene 2-oxide at 1 uM at pH 7.4 at 37 degC after 1 to 30 mins by LC-MS/MS analysis in presence of GSH. Type of data set: ADME. The note with it: pH 7.4, 1 µM. In outline:
as §2

T2 sequence (P09211 whole entry): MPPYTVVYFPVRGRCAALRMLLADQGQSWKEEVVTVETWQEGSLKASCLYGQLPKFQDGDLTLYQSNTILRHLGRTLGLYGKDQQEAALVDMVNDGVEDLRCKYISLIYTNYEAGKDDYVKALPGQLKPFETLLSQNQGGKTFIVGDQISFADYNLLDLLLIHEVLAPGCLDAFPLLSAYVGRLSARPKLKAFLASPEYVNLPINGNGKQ

On to `N#Cc1cc([N+](=O)[O-])c(SC[C@H](NC(=O)CC[C@H](N)C(=O)O)C(=O)NCC(=O)O)cc1O`, for which the Drug metabolism entry in data set [1] and in [2] was “metabolite_detected” each time.
Take `CN(C)/[N+]([O-])=N/Oc1cc(O)c([N+](=O)[O-])cc1C#N`: the Drug metabolism entry in data set [3] and in data set [4] was “metabolite_detected” each time.
With `N#Cc1cc([N+](=O)[O-])c(O)cc1SC[C@H](NC(=O)CC[C@H](N)C(=O)O)C(=O)NCC(=O)O`, the Drug metabolism entry in data set [5] was “metabolite_detected”.
On to `CNc1ccc(C(=O)O)cc1`, for which the Drug metabolism result in [6], in [3] and in data set [7] was “metabolite_detected” throughout.
For `N[C@@H](CCC(=O)N[C@@H](CSc1cc(SC[C@H](NC(=O)CC[C@H](N)C(=O)O)C(=O)NCC(=O)O)c([N+](=O)[O-])cc1[N+](=O)[O-])C(=O)NCC(=O)O)C(=O)O`, the Drug metabolism entry in data set [7] is given as “metabolite_detected”.
As for `CN(C)/[N+]([O-])=N/Oc1cc(SC[C@H](NC(=O)CC[C@H](N)C(=O)O)C(=O)NCC(=O)O)c([N+](=O)[O-])cc1C#N`, the Drug metabolism entry in data set [3] and in data set [8] was “metabolite_detected” throughout.
In the case of `CN(C)/[N+]([O-])=N/Oc1cc(SC[C@H](NC(=O)CC[C@H](N)C(=O)O)C(=O)NCC(=O)O)c([N+](=O)[O-])cc1[N+](=O)[O-]`, the Drug metabolism result in [9] was “metabolite_detected”.
As for `CNc1ccc(C(=O)Oc2cc(SC[C@H](NC(=O)CC[C@H](N)C(=O)O)C(=O)NCC(=O)O)c([N+](=O)[O-])cc2C#N)cc1`, the Drug metabolism entry in [10] was “metabolite_detected”.
